# Data reported in ChEMBL document CHEMBL3585265, “Bacteria-Derived Compatible Solutes Ectoine and 5α-Hydroxyectoine Act as Intestinal Barrier Stabilizers to Ameliorate Experimental Inflammatory Bowel Disease” (J Nat Prod, 2015).
# Active and inactive are the calls of the source. The rule behind the calls is not given here.
# How the values were obtained:
# [1] = tested on: Rattus norvegicus; assay: Anti-colitis activity in Wistar rat assessed as suppression of TNBS-induced body weight reduction at 300 mg/kg, po qd administered for 1 week starting 48 hrs post TNBS induction; type: functional, organism-based
# How it was run: (§1)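 Adult male Wistar rats (150−200 g), fasted 36 h, received 0.25 mL 50% (v/v) ethanol containing 100 mg/kg TNBS, instilled 8 cm into colon under light ether. Oral dosing (water vehicle, 1 mL per 200 g) once daily for 1 week from 48 h; sacrifice 24 h after last dose. Body weight recorded before induction and before necropsy. Distal 8 cm colon weighed; mass index as mg/g body weight. n ≥ 6, mean ± SEM.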
# [2] = tested on: Rattus norvegicus; assay: Anti-colitis activity in Wistar rat assessed as reduction of TNBS-induced colon mass index at 300 mg/kg, po qd administered for 1 week starting 48 hrs post TNBS induction; type: functional, organism-based; how it was run: as §1
# [3] = tested on: Rattus norvegicus; assay: Anti-colitis activity in Wistar rat assessed as suppression of TNBS-induced reduction of colonic GSH level at 300 mg/kg, po qd administered for 1 week starting 48 hrs post TNBS induction by spectrophotometric analysis; type: functional, organism-based
# How it was run: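 Colitis induced rectally with 100 mg/kg TNBS in 50% ethanol; oral dosing daily for 1 week from 48 h later. Colon homogenate (10% w/v, ice-cold water) deproteinized with ice-cold 5% sulfosalicylic acid, centrifuged 3000 rpm 20 min; supernatant used for spectrophotometric reduced glutathione estimation. n ≥ 6, mean ± SEM.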
# [4] = tested on: Rattus norvegicus; assay: Toxicity in Wistar rat assessed as decrease in Hsp70 level at 300 mg/kg, po qd administered for 1 week starting 48 hrs post TNBS induction by ELISA; type: organism-based; settings: in vivo
# How it was run: (§2)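 TNBS colitis in male Wistar rats: 100 mg/kg TNBS in 0.25 mL 50% ethanol, instilled 8 cm into the colon after a 36 h fast. Oral dosing in 1 mL per 200 g rat. Rats were killed 24 h after the last dose. The distal 8 cm colon was rinsed in ice-cold saline and homogenized 10% (w/v) in ice-cold bidistilled water. Mean of ≥6 animals ± SEM.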
# [5] = tested on: Rattus norvegicus; assay: Toxicity in Wistar rat assessed as effect on colonic GSH level at 100 mg/kg, po qd administered for 1 week by spectrophotometric analysis; type: organism-based, Colon; settings: in vivo, 168 h
# How it was run: (§3)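 Normal male Wistar rats (150–200 g) underwent the same rectal procedure with saline in place of TNBS. They received water or 100 mg/kg compound orally once daily for 1 week and were killed 24 h after the last dose. The distal 8 cm colon was weighed and homogenized 10% (w/v) in ice-cold bidistilled water. Body weight was taken before instillation and before necropsy.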
# [6] = tested on: Rattus norvegicus; assay: Toxicity in Wistar rat assessed as effect on colonic ICAM1 level at 100 mg/kg, po qd administered for 1 week by ELISA; type: organism-based, Colon; settings: in vivo, 168 h; how it was run: as §3
# [7] = tested on: Rattus norvegicus; assay: Toxicity in Wistar rat assessed as decrease in Hsp70 level at 100 mg/kg, po qd administered for 1 week by ELISA; type: organism-based; settings: in vivo, 168 h; how it was run: as §3
# [8] = tested on: Rattus norvegicus; assay: Toxicity in Wistar rat assessed as decrease in Hsp70 level at 50 to 300 mg/kg, po qd administered for 1 week starting 48 hrs post TNBS induction by ELISA; type: organism-based; settings: in vivo; how it was run: as §2
# [9] = tested on: Rattus norvegicus; assay: Toxicity in Wistar rat assessed as effect on body weight at 100 mg/kg, po qd administered for 1 week; type: organism-based; settings: in vivo, 168 h; how it was run: as §3
# [10] = tested on: Rattus norvegicus; assay: Toxicity in Wistar rat assessed as effect on colon mass index at 100 mg/kg, po qd administered for 1 week; type: organism-based; settings: in vivo, 168 h; how it was run: as §3
# [11] = tested on: Rattus norvegicus; assay: Toxicity in Wistar rat assessed as effect on myeloperoxidase activity at 100 mg/kg, po qd administered for 1 week by spectrophotometric analysis; type: organism-based; settings: in vivo, 168 h; how it was run: as §3
# [12] = tested on: Rattus norvegicus; assay: Toxicity in Wistar rat assessed as effect on TNF-alpha level at 100 mg/kg, po qd administered for 1 week by ELISA; type: organism-based; settings: in vivo, 168 h; how it was run: as §3
# [13] = tested on: Rattus norvegicus; assay: Toxicity in Wistar rat assessed as effect on IL-1beta level at 100 mg/kg, po qd administered for 1 week by ELISA; type: organism-based; settings: in vivo, 168 h; how it was run: as §3
# [14] = tested on: Rattus norvegicus; assay: Anti-colitis activity in Wistar rat assessed as suppression of TNBS-induced body weight reduction at 50 to 300 mg/kg, po qd administered for 1 week starting 48 hrs post TNBS induction; type: functional, organism-based
# How it was run: (§4)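 Male Wistar rats (150–200 g) were fasted 36 h, then given 100 mg/kg TNBS in 0.25 mL 50% ethanol rectally under light ether, with the catheter tip 8 cm from the anus. Oral dosing was in 1 mL per 200 g rat. Rats were killed 24 h after the last dose. Body weight was taken before induction and before necropsy. Ulcer area in the distal 8 cm colon was measured planimetrically (cm2). Colon mass index is colon weight/body weight (mg/g). Mean of ≥6 animals ± SEM.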
# [15] = tested on: Rattus norvegicus; assay: Anti-colitis activity in Wistar rat assessed as reduction of TNBS-induced ulcerative area at 50 to 300 mg/kg, po qd administered for 1 week starting 48 hrs post TNBS induction (reference value: 4.9 cm2); type: functional; how it was run: as §4
# [16] = tested on: Rattus norvegicus; assay: Anti-colitis activity in Wistar rat assessed as reduction of TNBS-induced colon mass index at 100 mg/kg, po qd administered for 1 week starting 48 hrs post TNBS induction (reference value: 7.9 mg/g); type: functional; how it was run: as §4
# [17] = tested on: Rattus norvegicus; assay: Anti-colitis activity in Wistar rat assessed as reduction of TNBS-induced myeloperoxidase activity at 100 mg/kg, po qd administered for 1 week starting 48 hrs post TNBS induction by spectrophotometric analysis; type: functional, organism-based
# [18] = tested on: Rattus norvegicus; assay: Anti-colitis activity in Wistar rat assessed as suppression of TNBS-induced reduction of colonic GSH level at 50 to 300 mg/kg, po qd administered for 1 week starting 48 hrs post TNBS induction by spectrophotometric analysis; type: functional, organism-based
# How it was run: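 TNBS colitis in male Wistar rats: 100 mg/kg TNBS in 0.25 mL 50% ethanol given rectally. Colon was taken 24 h after the last oral dose and homogenized 10% (w/v) in ice-cold water. Homogenate was deproteinized with ice-cold 5% sulfosalicylic acid and spun at 3000 rpm for 20 min; GSH was read spectrophotometrically in the supernatant. Mean of ≥6 animals ± SEM.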
# [19] = tested on: Rattus norvegicus; assay: Anti-colitis activity in Wistar rat assessed as suppression of TNBS-induced colonic TNF-alpha level at 50 to 300 mg/kg, po qd administered for 1 week starting 48 hrs post TNBS induction by ELISA; type: functional, organism-based
# How it was run: (§5)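 TNBS/ethanol colitis in male Wistar rats, as described; oral once-daily treatment for 1 week beginning 48 h post-induction, sacrifice 24 h after final dose. Distal 8 cm colon excised, rinsed in ice-cold saline, homogenized 10% (w/v) in ice-cold bidistilled water; aliquot assayed for TNF-α and IL-1β by ELISA. At least 6 animals per group, mean ± SEM.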
# [20] = tested on: Rattus norvegicus; assay: Anti-colitis activity in Wistar rat assessed as suppression of TNBS-induced colonic IL-1beta level at 50 to 300 mg/kg, po qd administered for 1 week starting 48 hrs post TNBS induction by ELISA; type: functional, organism-based; how it was run: as §5
# [21] = tested on: Rattus norvegicus; assay: Anti-colitis activity in Wistar rat assessed as suppression of TNBS-induced fecal calprotectin level at 100 mg/kg, po qd administered for 1 week starting 48 hrs post TNBS induction by ELISA; type: functional, organism-based
# How it was run: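 Feces were collected before sacrifice from 4 randomly chosen TNBS-colitis rats per group, suspended 1:10 in extraction buffer and incubated 90 min at room temperature. Calprotectin (S100A8/S100A9) was measured by ELISA, with samples incubated 90 min at room temperature. Samples were run in duplicate and medians taken.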
# [22] = tested on: Rattus norvegicus; assay: Anti-colitis activity in Wistar rat assessed as reduction of TNBS-induced colon mass index at 50 mg/kg, po qd administered for 1 week starting 48 hrs post TNBS induction (reference value: 7.9 mg/g); type: functional; how it was run: as §4
# [23] = tested on: Rattus norvegicus; assay: Anti-colitis activity in Wistar rat assessed as reduction of TNBS-induced myeloperoxidase activity at 50 mg/kg, po qd administered for 1 week starting 48 hrs post TNBS induction by spectrophotometric analysis; type: functional, organism-based; how it was run: as §2
# [24] = tested on: Rattus norvegicus; assay: Anti-colitis activity in Wistar rat assessed as suppression of TNBS-induced colonic TNF-alpha level at 50 to 100 mg/kg, po qd administered for 1 week starting 48 hrs post TNBS induction by ELISA; type: functional, organism-based; how it was run: as §2
# [25] = tested on: Rattus norvegicus; assay: Anti-colitis activity in Wistar rat assessed as suppression of TNBS-induced colonic IL-1beta level at 50 to 100 mg/kg, po qd administered for 1 week starting 48 hrs post TNBS induction by ELISA; type: functional, organism-based; how it was run: as §2
SMILES,Activity [5],Activity [6],Activity [7],Activity [8],Activity [9],Activity [10],Activity [11],Activity [12],Activity [13],Activity [14],Activity [15] [cm2],Activity [18],Activity [21],also measured
O=C(O)c1cc(/N=N/c2ccc(S(=O)(=O)Nc3ccccn3)cc2)ccc1O [SULFASALAZINE],–,–,–,–,–,–,–,–,–,–,–,–,–,Activity [1]: Active; Activity [2]: Active; Activity [3]: inactive; Activity [4]: Toxic
CC1=NC[C@H](O)[C@@H](C(=O)O)N1,Non-toxic,Non-toxic,Toxic,Toxic,Non-toxic,Non-toxic,Non-toxic,Non-toxic,Non-toxic,–,–,–,–,–
CC1=N[C@H](C(=O)O)CCN1,Non-toxic,Non-toxic,Toxic,Toxic,Non-toxic,Non-toxic,Non-toxic,Non-toxic,Non-toxic,Active,1.2,inactive,Active,Activity [16]: 4.3 mg/g; Activity [17]: Active; Activity [19]: Active; Activity [20]: Active
CC1=N[C@H](C(=O)O)[C@@H](O)CN1,–,–,–,–,–,–,–,–,–,Active,1.3,inactive,Active,Activity [22]: 4 mg/g; Activity [23]: Active; Activity [24]: Active; Activity [25]: Active
